What all share (type): functional, cell-based
Series [1] has as its target T1, ATP-dependent translocase ABCB1 (Mus musculus, UniProt P21447). The experiment in a line: TP_TRANSPORTER: transcellular transport in mdr1a-expressing LLC-PK1 cells. The settings on record: pig. In outline:
(§1)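 Polarized monolayers of LLC-PK1 pig kidney cells transfected with human MDR1, mouse mdr1a or mouse mdr1b cDNA, paired with wildtype LLC-PK1 monolayers. Directional transport across the monolayer was expressed as a transport ratio. The Pgp inhibitor PSC833 was used to test whether transport was Pgp-specific. Cyclosporin A served as the positive-control Pgp substrate.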

Series [2] deals with T2, ATP-dependent translocase ABCB1 (Homo sapiens, UniProt P08183). The series is described as follows: TP_TRANSPORTER: transcellular transport in MDR1-expressing LLC-PK1 cells. The settings on record: pig. An outline of the steps:
as §1

Series [3] concerns the target ATP-dependent translocase ABCB1 (Mus musculus, UniProt P06795). The series is described as follows: TP_TRANSPORTER: transcellular transport in mdr1b-expressing LLC-PK1 cells. The following applies: pig. An outline of the steps: as §1
The target of series [4] is ATP-binding cassette sub-family C member 2 (Homo sapiens, UniProt Q92887). The series is described as follows: TP_TRANSPORTER: transcellular transport in MRP2-expressing MDCKII cells. The settings on record: dog, mdck-ii. In outline: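 Directional transcellular transport was measured across polarized MDCKII monolayers transfected with human MRP2 cDNA and compared with wildtype MDCKII cells. Vinblastine served as the reference MRP2 substrate. The read-out was the transport ratio (TR).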

The target of series [5] is T2, ATP-dependent translocase ABCB1. The experiment in a line: TP_TRANSPORTER: inhibition of cyclosporin A transcellular transport by tariquidar at a concentration of 0.2uM in MDR1-expressing MDCKII cells. The following applies: dog, mdck-ii.
Series [6] concerns the target T1, ATP-dependent translocase ABCB1. The series is described as follows: TP_TRANSPORTER: inhibition of cyclosporin A transcellular transport by carbamazepine at a concentration of 224uM in mdr1a-expressing LLC-PK1 cells. The following applies: pig, llc-pk1, 224 µM.
For series [7], the target named is T2, ATP-dependent translocase ABCB1. The series is described as follows: TP_TRANSPORTER: inhibition of cyclosporin A transcellular transport by carbamazapine 224 uM in MDR1-expressing LLC-PK1 cells. The following applies: pig, llc-pk1, 224 µM.
The target of series [8] is T1, ATP-dependent translocase ABCB1. The series is described as follows: TP_TRANSPORTER: inhibition of levetiracetam transcellular transport by PSC833 at a concentration of 30uM in mdr1a-expressing LLC-PK1 cells. The following applies: pig, llc-pk1, 30 µM.
In series [9] the target is T2, ATP-dependent translocase ABCB1. The series is described as follows: TP_TRANSPORTER: inhibition of cyclosporin A transcellular transport by PSC833 at a concentration of 30uM in MDR1-expressing MDCKII cells. The following applies: dog, mdck-ii.
Series [10] addresses T1, ATP-dependent translocase ABCB1. The experiment in a line: TP_TRANSPORTER: inhibition of phenytoin transcellular transport by PSC833 at a concentration of 30uM in mdr1a-expressing LLC-PK1 cells. The settings on record: pig, llc-pk1, 30 µM.
For series [11] the target is unchanged. The experiment in a line: TP_TRANSPORTER: inhibition of cyclosporin A transcellular transport by PSC833 at a concentration of 30uM in mdr1a-expressing LLC-PK1 cells. The settings on record: pig, llc-pk1, 30 µM.

Molecules are shown by their SMILES.

T2 sequence (P08183 whole entry): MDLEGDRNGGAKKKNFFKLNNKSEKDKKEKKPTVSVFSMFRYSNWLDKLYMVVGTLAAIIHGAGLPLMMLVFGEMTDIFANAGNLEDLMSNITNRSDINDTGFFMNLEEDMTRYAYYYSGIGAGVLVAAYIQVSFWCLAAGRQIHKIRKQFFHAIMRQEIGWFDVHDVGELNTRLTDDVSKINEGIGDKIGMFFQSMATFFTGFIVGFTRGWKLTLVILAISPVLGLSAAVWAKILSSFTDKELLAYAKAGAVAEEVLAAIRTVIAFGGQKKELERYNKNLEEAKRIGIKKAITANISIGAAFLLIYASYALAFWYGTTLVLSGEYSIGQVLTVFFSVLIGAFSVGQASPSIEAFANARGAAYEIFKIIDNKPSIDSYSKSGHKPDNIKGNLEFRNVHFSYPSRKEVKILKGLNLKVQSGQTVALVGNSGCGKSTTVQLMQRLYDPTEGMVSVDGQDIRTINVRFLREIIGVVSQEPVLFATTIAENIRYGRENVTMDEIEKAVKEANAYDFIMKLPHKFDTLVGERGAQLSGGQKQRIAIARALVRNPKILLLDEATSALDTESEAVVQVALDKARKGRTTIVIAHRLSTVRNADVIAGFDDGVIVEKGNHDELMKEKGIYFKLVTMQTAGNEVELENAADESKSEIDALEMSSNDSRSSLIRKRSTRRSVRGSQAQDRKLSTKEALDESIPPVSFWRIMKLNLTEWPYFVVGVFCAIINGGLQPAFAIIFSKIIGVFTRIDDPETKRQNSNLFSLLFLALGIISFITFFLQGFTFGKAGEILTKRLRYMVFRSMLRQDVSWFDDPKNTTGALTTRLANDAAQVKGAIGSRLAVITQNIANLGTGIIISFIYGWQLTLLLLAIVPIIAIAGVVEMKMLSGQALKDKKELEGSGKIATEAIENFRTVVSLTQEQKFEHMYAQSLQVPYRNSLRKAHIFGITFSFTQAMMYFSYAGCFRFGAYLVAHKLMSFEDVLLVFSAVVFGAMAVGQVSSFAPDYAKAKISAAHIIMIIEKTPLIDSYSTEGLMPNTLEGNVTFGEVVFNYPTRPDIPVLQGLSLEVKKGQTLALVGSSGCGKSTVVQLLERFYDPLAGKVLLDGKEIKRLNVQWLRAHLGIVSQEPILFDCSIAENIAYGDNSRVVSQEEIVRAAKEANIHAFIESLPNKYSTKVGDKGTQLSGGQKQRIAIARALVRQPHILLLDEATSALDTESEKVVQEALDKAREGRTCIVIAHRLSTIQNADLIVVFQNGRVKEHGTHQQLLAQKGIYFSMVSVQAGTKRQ
T1 sequence (P21447 whole entry): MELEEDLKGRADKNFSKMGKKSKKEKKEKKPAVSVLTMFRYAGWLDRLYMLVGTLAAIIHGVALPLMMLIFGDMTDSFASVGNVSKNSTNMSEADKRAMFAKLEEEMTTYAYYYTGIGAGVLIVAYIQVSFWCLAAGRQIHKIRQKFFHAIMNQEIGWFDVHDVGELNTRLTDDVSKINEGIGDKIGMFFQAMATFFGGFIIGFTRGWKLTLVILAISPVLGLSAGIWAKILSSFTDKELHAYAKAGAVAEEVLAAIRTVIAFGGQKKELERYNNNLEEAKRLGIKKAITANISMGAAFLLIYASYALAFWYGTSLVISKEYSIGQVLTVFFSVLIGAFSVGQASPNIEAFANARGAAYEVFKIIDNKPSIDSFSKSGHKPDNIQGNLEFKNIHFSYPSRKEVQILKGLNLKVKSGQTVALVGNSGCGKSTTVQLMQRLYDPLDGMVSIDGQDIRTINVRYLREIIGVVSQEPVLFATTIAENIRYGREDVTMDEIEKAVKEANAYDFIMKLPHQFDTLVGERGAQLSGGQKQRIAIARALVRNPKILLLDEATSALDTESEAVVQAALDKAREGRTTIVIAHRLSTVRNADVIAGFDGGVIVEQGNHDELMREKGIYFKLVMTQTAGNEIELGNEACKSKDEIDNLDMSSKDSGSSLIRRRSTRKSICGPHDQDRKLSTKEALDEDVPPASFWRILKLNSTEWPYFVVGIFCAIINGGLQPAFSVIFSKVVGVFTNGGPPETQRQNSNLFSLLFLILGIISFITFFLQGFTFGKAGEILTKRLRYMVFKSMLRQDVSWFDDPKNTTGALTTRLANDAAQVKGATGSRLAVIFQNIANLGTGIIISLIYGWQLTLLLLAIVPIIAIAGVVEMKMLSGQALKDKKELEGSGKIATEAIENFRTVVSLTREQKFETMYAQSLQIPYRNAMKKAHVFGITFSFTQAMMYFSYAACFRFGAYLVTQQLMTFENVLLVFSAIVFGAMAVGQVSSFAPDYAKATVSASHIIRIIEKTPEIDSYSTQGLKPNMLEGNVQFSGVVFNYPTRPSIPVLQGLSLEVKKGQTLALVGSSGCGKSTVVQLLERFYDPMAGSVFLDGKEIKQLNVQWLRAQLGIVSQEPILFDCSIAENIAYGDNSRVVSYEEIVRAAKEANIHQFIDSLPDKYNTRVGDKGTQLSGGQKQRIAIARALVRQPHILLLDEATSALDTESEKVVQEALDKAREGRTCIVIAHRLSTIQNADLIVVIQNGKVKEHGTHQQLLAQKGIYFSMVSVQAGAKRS
Sequence of ATP-dependent translocase ABCB1 (Mus musculus, UniProt P06795) (P06795 whole entry): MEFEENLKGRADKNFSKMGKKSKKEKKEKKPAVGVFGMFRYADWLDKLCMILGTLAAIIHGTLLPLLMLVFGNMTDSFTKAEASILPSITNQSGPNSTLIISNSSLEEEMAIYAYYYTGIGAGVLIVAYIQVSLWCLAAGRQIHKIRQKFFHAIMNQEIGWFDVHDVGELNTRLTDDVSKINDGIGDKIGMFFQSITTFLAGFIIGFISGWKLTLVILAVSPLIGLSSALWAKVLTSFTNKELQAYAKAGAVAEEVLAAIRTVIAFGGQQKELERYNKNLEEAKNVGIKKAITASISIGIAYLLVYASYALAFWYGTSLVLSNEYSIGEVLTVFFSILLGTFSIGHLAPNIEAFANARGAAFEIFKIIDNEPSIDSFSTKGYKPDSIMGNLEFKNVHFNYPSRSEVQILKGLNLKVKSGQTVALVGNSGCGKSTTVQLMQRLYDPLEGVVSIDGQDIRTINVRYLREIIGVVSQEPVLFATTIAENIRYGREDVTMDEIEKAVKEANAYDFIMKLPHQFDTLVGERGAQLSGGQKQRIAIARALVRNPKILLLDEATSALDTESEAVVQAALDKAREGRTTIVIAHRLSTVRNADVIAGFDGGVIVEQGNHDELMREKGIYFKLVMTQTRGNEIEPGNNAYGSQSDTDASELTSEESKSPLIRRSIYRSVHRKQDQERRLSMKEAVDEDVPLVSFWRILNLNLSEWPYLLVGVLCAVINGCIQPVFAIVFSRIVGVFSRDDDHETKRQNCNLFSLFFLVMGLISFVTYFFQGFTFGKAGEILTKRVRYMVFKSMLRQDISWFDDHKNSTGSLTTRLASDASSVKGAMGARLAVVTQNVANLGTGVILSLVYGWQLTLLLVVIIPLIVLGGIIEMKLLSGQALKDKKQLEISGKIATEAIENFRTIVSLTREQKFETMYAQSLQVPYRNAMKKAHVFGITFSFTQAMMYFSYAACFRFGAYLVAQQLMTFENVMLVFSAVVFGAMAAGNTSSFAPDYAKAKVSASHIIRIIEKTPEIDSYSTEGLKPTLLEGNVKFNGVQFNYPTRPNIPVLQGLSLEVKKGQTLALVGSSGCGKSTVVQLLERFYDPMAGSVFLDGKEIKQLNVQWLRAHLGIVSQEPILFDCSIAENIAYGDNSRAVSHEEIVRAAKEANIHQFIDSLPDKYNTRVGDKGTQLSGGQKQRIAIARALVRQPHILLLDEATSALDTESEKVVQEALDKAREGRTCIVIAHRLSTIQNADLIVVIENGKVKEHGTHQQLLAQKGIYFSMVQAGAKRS

Regarding `CC[C@@H](C(N)=O)N1CCCC1=O`, the Activity entry is “substrate [+]” in series [1], “is not a substrate [-]” in [2], “is not a substrate [-]” in series [3] and “is not a substrate [-]” in series [4].
For the compound `COc1cc2c(cc1OC)CN(CCc1ccc(NC(=O)c3cc(OC)c(OC)cc3NC(=O)c3cnc4ccccc4c3)cc1)CC2`, in [5], the Activity entry was “inhibitor [+]”.
`NC(=O)N1c2ccccc2C=Cc2ccccc21` [CARBAMAZEPINE]: the Activity result was “is not an inhibitor [-]” in series [6]; “is not a substrate [-]” in series [1]; “is not a substrate [-]” in series [2]; “is not a substrate [-]” in series [3]; “is not a inhibitor [-]” in series [7].
For the compound `O=C1NC(=O)C(c2ccccc2)(c2ccccc2)N1` [PHENYTOIN], the Activity result in series [1] is “substrate [+]”; in series [2] it was “is not a substrate [-]”; in series [3] it was “is not a substrate [-]”; in [4] it was “substrate [+]”.
For the compound `C/C=C/C[C@@H](C)C(=O)[C@H]1C(=O)N[C@@H](C(C)C)C(=O)N(C)CC(=O)N(C)[C@@H](CC(C)C)C(=O)N[C@@H](C(C)C)C(=O)N(C)[C@@H](CC(C)C)C(=O)N[C@@H](C)C(=O)N[C@H](C)C(=O)N(C)[C@@H](CC(C)C)C(=O)N(C)[C@@H](CC(C)C)C(=O)N(C)[C@@H](C(C)C)C(=O)N1C` [VALSPODAR], the Activity result in [8], in [9], in series [10] and in series [11] was “inhibitor [+]” each time.
`CC[C@]1(O)C[C@@H]2CN(CCc3c([nH]c4ccccc34)[C@@](C(=O)OC)(c3cc4c(cc3OC)N(C)[C@H]3[C@@](O)(C(=O)OC)[C@H](OC(C)=O)[C@]5(CC)C=CCN6CC[C@]43[C@@H]65)C2)C1` [VINBLASTINE]: the Activity result in series [4] is “substrate [+]”.

Values taken from ChEMBL document CHEMBL2074217, “Differences in the transport of the antiepileptic drugs phenytoin, levetiracetam and carbamazepine by human and mouse P-glycoprotein” (Neuropharmacology, 2006).
